Measurements gathered from unrelated publications.
Matrix: plasma

Structure (SMILES) | test system | conditions | endpoint | result
C=CC(=O)N1CC2CC(n3nc(-c4ccc(C(=O)Nc5ccccn5)cc4)c4c(N)ncnc43)CC2C1 (stereo not drawn) | male Wistar rat | oral, 300 mg/kg | AUC(0-t) | 80700 ng·h/mL
CCOC(=O)[C@@]12C[C@@H]1[C@@H](n1ccc3c(NC)nc(C#Cc4ccc(Cl)s4)nc31)[C@H](O)[C@@H]2O | male Sprague-Dawley rat | oral, 1 mg/kg | AUC(0-inf) | 38.2 ng·h/mL
Cl.Clc1ccc2c(c1)nc(N1CCNCC1)n2Cc1ccccc1 | rat | oral, 5 mg/kg | AUC | 1.5 µM·h
CCNC(=O)c1nc(-c2ccc3[nH]c(-c4nc(C)no4)cc3c2)c(C)[nH]1 | Sprague-Dawley rat | oral, 10 mg/kg | AUC | 10.3 µM·h
N#Cc1[nH]nnc1-c1cccc(OCc2cc(C(F)(F)F)ccc2C(F)(F)F)c1 | male Sprague-Dawley rat | oral, 10 mg/kg | AUC | 46400 ng·h/mL
Oc1c(Br)cc(Cl)c2cccnc12 | Sprague-Dawley rat | oral, 20 mg/kg | AUC(0-inf) | 4500 ng·h/mL
Cc1noc(-c2cc3cc(-c4nc(C(=O)NCc5ccncc5)[nH]c4C)ccc3[nH]2)n1 | Sprague-Dawley rat | oral, 10 mg/kg | AUC | 11.1 µM·h
CCc1cc(C(=O)NC)c2nccc(N3CCc4c(cc(Cn5ccnc5)cc4-c4cn(C)nc4C(F)(F)F)C3=O)c2c1 | male Sprague-Dawley rat | intravenous, 3 mg/kg | AUC(0-inf) | 1280 ng·h/mL
CC[C@H](C)[C@H](NC(=O)[C@H](Cc1ccccc1)NC(=O)[C@H](CCC(=O)O)NC(=O)[C@H](CCCNC(=N)N)NC(=O)[C@H](C)NC(=O)[C@H](C)NC(=O)[C@H](CCC(N)=O)NC(=O)[C@H](CCC(=O)O)NC(=O)[C@H](CCC(=O)O)NC(=O)[C@H](CC(C)C)NC(=O)[C@H](Cc1ccc(O)cc1)NC(=O)[C@H](CO)NC(=O)[C@H](CO)NC(=O)[C@@H](NC(=O)[C@H](CC(=O)O)NC(=O)[C@H](CO)NC(=O)[C@@H](NC(=O)[C@H](Cc1ccccc1)NC(=O)[C@@H](NC(=O)CNC(=O)[C@H](CCC(=O)O)NC(=O)[C@H](C)NC(=O)CCc1c[nH]cn1)[C@@H](C)O)[C@@H](C)O)C(C)C)C(=O)N[C@@H](C)C(=O)N[C@@H](Cc1c[nH]c2ccccc12)C(=O)N[C@@H](CC(C)C)C(=O)N[C@H](C(=O)N[C@@H](CCCNC(=N)N)C(=O)NCC(=O)N[C@@H](CCCNC(=N)N)C(=O)N[C@@H](CCCCNC(=O)COCCOCCNC(=O)COCCOCCNC(=O)CC[C@H](NC(=O)CCCCCCCCCCCCCCCCC(=O)O)C(=O)O)C(=O)O)C(C)C | rat | subcutaneous, 20 nmol/kg | AUC | 1.98 µM·h
COc1cc2c3c(n(CCCN4CCOCC4)c(=O)c2cc1OC)-c1cc2c(cc1C3=O)OCO2 | female Fischer 344 rat | intravenous, 24 mg/m², single dose | AUC(0-inf) | 806 ng·h/mL
N#Cc1ccc(Nc2nc(N)cc(Oc3c(F)cc(-c4ccc(C#N)cc4)cc3F)n2)cc1 | Sprague-Dawley rat | oral, 5 mg/kg | AUC | 100 ng·h/mL
N#Cc1[nH]nnc1-c1cccc(-c2cc(F)cc(C(F)(F)F)c2)c1 | male Sprague-Dawley rat | oral, 10 mg/kg | AUC | 68200 ng·h/mL
